The values below come from ChEMBL document CHEMBL1146071, “2,4-diaminopyrimidine derivatives as potent growth hormone secretagogue receptor antagonists” (J Med Chem, 2006).

Data set [1] concerns the target T1, Growth hormone secretagogue receptor type 1 (Homo sapiens, UniProt Q92847). The data set is described as follows: Displacement of [125I]ghrelin from human GHS receptor expressed in CHOK cells. The format is cell-based. In a few lines: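 Membranes from CHO-K cells expressing human ghrelin receptor, prepared by sonication and a 60000g spin. Filtered onto PEI-soaked GF/C, washed cold, scintillation counted; percent inhibition, sigmoidal fit for IC50.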

Data set [2] concerns the target T1, Growth hormone secretagogue receptor type 1. The data set is described as follows: Antagonist activity at human GHS receptor by inhibition of ghrelin-induced intracellular calcium flux in CHOK cells. Type of data set: functional, cell-based. In short, it runs like this:
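CHO-K cells stably expressing human GHS-R, grown in Ultra-CHO medium with 1% dialyzed FCS and 400 µg/mL G418, plated to confluency overnight. Loaded with Fluo-4 AM plus probenecid for 1-3 h in the dark at RT, then washed. On FLIPR (ex 488/em 520 nm), compound added first and read 3 min, then ghrelin added and read another 3 min. Duplicate or triplicate wells; sigmoidal fit for IC50.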
Background: Calcium assays in cells follow changes in intracellular calcium, usually with a dye or a luminescent sensor.

Data set [3] can be described thus: Concentration in Sprague-Dawley rat brain at 5 mg/kg after 1 hr. Type of data set: ADME, organism-based. Set-up: dose 5 mg/kg. The following applies: read-out: Ct. In short, it runs like this: (§1)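 Rats dosed at 5 mg/kg: iv for AUC (µg·h/mL), clearance (L/h·kg) and Cmax (µg/mL); oral for bioavailability unless stated otherwise. Brain (µg/g) and plasma levels taken at 1 and 8 h. Mean of n = 3.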

The nature of data set [4]: Plasma clearance in Sprague-Dawley rat at 5 mg/kg, iv. Type of data set: ADME, organism-based. Details: dose 5 mg/kg, route intravenous. In a few lines: as §1
A short description of data set [5]: Cmax in Sprague-Dawley rat at 5 mg/kg, iv. The following applies: in vivo. Set-up: dose 5 mg/kg, route intravenous. Type of data set: ADME, organism-based. In a few lines:
as §1

Data set [6] can be described thus: Plasma concentration in Sprague-Dawley rat at 5 mg/kg after 1 hr. Details: dose 5 mg/kg. The format is ADME, organism-based. In a few lines: as §1
A short description of data set [7]: Half life in Sprague-Dawley rat at 5 mg/kg. Type of data set: ADME, organism-based. Details: dose 5 mg/kg. The following applies: in vivo. In a few lines: as §1
Data set [8] can be described thus: Oral bioavailability in Sprague-Dawley rat at 5 mg/kg. Type of data set: ADME, organism-based. The following applies: in vivo. In a few lines: as §1
Data set [9] can be described thus: AUC in Sprague-Dawley rat at 5 mg/kg, iv. The format is ADME, organism-based, Plasma. Details: dose 5 mg/kg, route intravenous. The following applies: Sprague-Dawley, plasma. In a few lines:
as §1

Data set [10] is described as follows: Concentration in Sprague-Dawley rat brain at 30 mg/kg, ip after 8 hrs. Type of data set: ADME, organism-based. Details: dose 30 mg/kg, route intraperitoneal. The following applies: read-out: Ct. In short, it runs like this: (§2)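 Rats given 30 mg/kg ip. Brain (µg/g) and plasma levels measured at 1 and 8 h after dosing.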
A short description of data set [11]: Plasma concentration in Sprague-Dawley rat at 30 mg/kg, ip after 1 hr. Type of data set: ADME, organism-based. Set-up: dose 30 mg/kg, route intraperitoneal. In short, it runs like this: as §2
Data set [12] in a line: Plasma concentration in Sprague-Dawley rat at 30 mg/kg, ip after 8 hrs. The format is ADME, organism-based. Set-up: dose 30 mg/kg, route intraperitoneal. In a few lines: as §2
Data set [13] can be described thus: Concentration in Sprague-Dawley rat brain at 30 mg/kg, ip after 1 hr. The format is ADME, organism-based. Set-up: dose 30 mg/kg, route intraperitoneal. The following applies: read-out: Ct. In short, it runs like this:
as §2

Data set [14] in a line: Plasma concentration in Sprague-Dawley rat at 5 mg/kg after 8 hrs. The format is ADME, organism-based. Details: dose 5 mg/kg. In a few lines: as §1
Data set [15] can be described thus: Concentration in Sprague-Dawley rat brain at 5 mg/kg after 8 hrs. The following applies: read-out: Ct. The format is ADME, organism-based. Set-up: dose 5 mg/kg. In short, it runs like this: as §1

T1 sequence (Q92847 whole entry): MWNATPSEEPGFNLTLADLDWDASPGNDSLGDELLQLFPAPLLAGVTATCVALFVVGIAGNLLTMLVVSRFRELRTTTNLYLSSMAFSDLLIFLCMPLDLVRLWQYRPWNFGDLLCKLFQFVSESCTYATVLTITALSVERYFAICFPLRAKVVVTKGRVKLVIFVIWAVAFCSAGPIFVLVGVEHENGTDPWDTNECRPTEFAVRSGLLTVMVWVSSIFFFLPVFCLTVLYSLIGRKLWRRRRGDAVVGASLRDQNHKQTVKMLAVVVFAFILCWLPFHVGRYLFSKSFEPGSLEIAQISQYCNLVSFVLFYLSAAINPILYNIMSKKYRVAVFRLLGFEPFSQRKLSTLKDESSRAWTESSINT

As usually defined, the IC50 is the concentration that gives 50% inhibition. For the compound `CC(C)(C)CNc1ccc(-c2c(N)nc(N)nc2COCc2ccccc2)cc1`, the half-inhibitory concentration (IC50) amounted to 67 nM in data set [1] and 700 nM in data set [2].
What is called clearance is a measure of how efficiently the substance is removed, as volume per time. Low readings indicate inefficient removal, high ones efficient removal. By Cmax is commonly meant the maximum level reached in the sampled fluid or tissue. By half-life is commonly meant how long it takes for the measured level to halve. Higher therefore signals slow decline. Broadly, the bioavailability is dose-corrected exposure relative to a reference, in per cent. For orientation: AUC means concentration integrated over time. Low readings indicate low exposure, high ones high exposure. As for `CCc1nc(N)nc(N)c1-c1ccc(NCc2ccc(C(C)=O)cc2)cc1`, the figures for the concentration at 1 h in data set [3] and in data set [6] were 420 ng/g and 120 ng/mL, respectively. Moreover, the clearance in data set [4] was 61.7 mL/min/kg. Moreover, the results for the IC50 in data set [1] and in data set [2] were 57 nM and 110 nM, respectively. The compound also displayed a Cmax in data set [5] of 140 ng/mL. Besides, the half-life in data set [7] is 2.4 h. This compound also displayed a bioavailability in data set [8] of 51%. This compound yielded an AUC in data set [9] of 680 ng·h/mL.
Take `Nc1nc(N)c(-c2ccc(CNc3ccc([N+](=O)[O-])cc3)cc2)c(COCc2ccccc2)n1`: the results for the half-maximal inhibitory concentration (IC50) in data set [1] and in data set [2] were 0.8 nM and 16 nM, respectively.
In the same order, the values of `N#Cc1ccc(CNc2ccc(-c3c(N)nc(N)nc3COCc3ccccc3)cc2)cc1` are 2.8 nM and 19 nM.
The matching figures for `Nc1nc(N)c(-c2ccc(NCc3ccc(C(F)(F)F)cc3)cc2)c(COCc2ccccc2)n1`: 2.9 nM and 97 nM.
In the same order, the values of `CCc1nc(N)nc(N)c1-c1ccc(CNc2ccc(Cl)cc2)cc1` are 300 nM and 3150 nM.
On to `CCc1nc(N)nc(N)c1-c1ccc(NCc2ccc(C#N)cc2)cc1`, for which the figures for the IC50 in data set [1] and in data set [2] were 160 nM and 780 nM, respectively.
In the same order, the values of `N#Cc1ccc(COc2ccc(-c3c(N)nc(N)nc3COCc3ccccc3)cc2)cc1` are 83 nM and 3610 nM.
In the same order, the values of `Nc1nc(N)c(-c2ccc(NCc3csc(Cl)c3)cc2)c(COCc2ccccc2)n1` are 6.3 nM and 170 nM.
As for `Nc1nc(N)c(-c2ccc(NCc3ccc(Cl)cc3)cc2)c(CCc2ccccc2)n1`, the concentration at 8 h amounted to 400 ng/g in data set [10] and 90 ng/mL in data set [12]. For the same compound, the IC50 in data set [1] amounted to 3170 nM; in data set [2], 3350 nM. Also, the figures for the concentration at 1 h in data set [11] and in data set [13] were 800 ng/mL and 1340 ng/g, respectively.
Regarding `Nc1nc(N)c(-c2ccc(NCc3ccc(Cl)s3)cc2)c(COCc2ccccc2)n1`, the concentration for half-maximal inhibition (IC50) in data set [1] came to 43 nM; in data set [2], 320 nM.
In the same order, the values of `CC(=O)c1ccc(CNc2ccc(-c3c(N)nc(N)nc3COCc3ccccc3)cc2)cc1` are 1.2 nM and 10 nM.
For `CCc1nc(N)nc(N)c1-c1ccc(NCc2csc(Cl)c2)cc1`, the IC50 amounted to 290 nM in data set [1] and 790 nM in [2].
The matching figures for `CCc1nc(N)nc(N)c1-c1ccc(NCc2cc(F)c(S(=O)(=O)C(F)(F)F)c(F)c2)cc1`: 21 nM and 690 nM.
In the same order, the values of `Nc1nc(N)c(-c2ccc(NCc3ccnc(Cl)c3)cc2)c(COCc2ccccc2)n1` are 1.5 nM and 3.6 nM.
The matching figures for `Nc1nc(N)c(-c2ccc(NCc3ccncc3)cc2)c(COCc2ccccc2)n1`: 21 nM and 86 nM.
Take `CCc1nc(N)nc(N)c1-c1ccc(NCc2ccc(Cl)cc2)cc1`: the concentration at 1 h worked out at 2740 ng/g in data set [3] and 250 ng/mL in data set [6]. In data set [4], this compound had a clearance of 30 mL/min/kg. Moreover, the IC50 in data set [1] came out at 310 nM; in [2] it was 1380 nM. The concentration at 8 h in data set [14] was found to be 110 ng/mL; in [15], 600 ng/g. Besides, in data set [5], the highest concentration (Cmax) worked out at 170 ng/mL. The half-life in [7] was 5.2 h. Moreover, the bioavailability in [8] was determined as 76%. The AUC in data set [9] is 2200 ng·h/mL.
For `CCc1nc(N)nc(N)c1-c1ccc(CNc2ccc([N+](=O)[O-])cc2)cc1`, the values for the 50% inhibitory concentration (IC50) in data set [1] and in data set [2] were 9.2 nM and 190 nM, respectively.
Regarding `CCc1nc(N)nc(N)c1-c1ccc(NCc2ccnc(Cl)c2)cc1`, the figures for the IC50 in [1] and in data set [2] were 110 nM and 220 nM, respectively.
Consider `CS(=O)(=O)c1ccc(COc2ccc(-c3c(N)nc(N)nc3COCc3ccccc3)cc2)cc1`, for which the IC50 in [1] is 6.9 nM; in data set [2], 48 nM.
The matching figures for `CCc1nc(N)nc(N)c1-c1ccc(CNc2ccc(S(C)(=O)=O)cc2)cc1`: 9.8 nM and 120 nM.
As to `CCc1nc(N)nc(N)c1-c1ccc(NCc2ccc([N+](=O)[O-])cc2)cc1`, the concentration at 1 h is 530 ng/g in data set [3] and 270 ng/mL in data set [6]. For the same compound, the clearance in [4] is 43.3 mL/min/kg. The IC50 in [1] was 11 nM; in data set [2], 23 nM. In addition, the maximum concentration (Cmax) in data set [5] turned out to be 140 ng/mL. This compound also gave a half-life in data set [7] of 5.5 h. This compound also yielded a bioavailability in [8] of 68%. The same compound displayed an AUC in data set [9] of 1600 ng·h/mL.
On to `Nc1nc(N)c(-c2ccc(NCc3cnc4ccccc4c3)cc2)c(COCc2ccccc2)n1`, for which the IC50 came out at 130 nM in data set [1] and 780 nM in data set [2].
In the same order, the values of `Nc1nc(N)c(-c2ccc(NCc3ccccc3)cc2)c(COCc2ccccc2)n1` are 50 nM and 980 nM.
As to `CCc1nc(N)nc(N)c1-c1ccc(NCc2ccc(S(C)(=O)=O)cc2)cc1`, the figures for the concentration at 1 h in data set [3] and in data set [6] were 50 ng/g and 1020 ng/mL, respectively. The compound further gave a clearance in [4] of 15.7 mL/min/kg. For the same compound, the figures for the IC50 in data set [1] and in data set [2] were 7.4 nM and 12 nM, respectively. The compound also had a Cmax in data set [5] of 320 ng/mL. In data set [7], this compound gave a half-life of 6.6 h. Also, the bioavailability in [8] was determined as 52%. In [9], this compound returned an AUC of 2800 ng·h/mL.
As for `CS(=O)(=O)c1ccc(CNc2ccc(-c3c(N)nc(N)nc3COCc3ccccc3)cc2)cc1`, the IC50 in data set [2] was found to be 7.2 nM.
On to `CCc1nc(N)nc(N)c1-c1ccc(NCc2ccc(S(C)(=O)=O)cc2)c(Cl)c1`, for which the results for the concentration at 1 h in [3] and in data set [6] were 30 ng/g and 1040 ng/mL, respectively. In data set [4], this compound showed a clearance of 26.7 mL/min/kg. The concentration for half-maximal inhibition (IC50) in data set [1] was determined as 4.2 nM; in [2], 11 nM. This compound also came in with a Cmax in [5] of 160 ng/mL. In [7], this compound gave a half-life of 8.7 h. In addition, in [8], the bioavailability came to 78%. In [9], this compound gave an AUC of 2700 ng·h/mL.
On to `Nc1nc(N)c(-c2ccc(NCc3ccc([N+](=O)[O-])cc3)cc2)c(COCc2ccccc2)n1`, for which the concentration for half-maximal inhibition (IC50) in data set [1] worked out at 0.2 nM; in data set [2] it was 5.8 nM.
In the same order, the values of `COc1ccc(CNc2ccc(-c3c(N)nc(N)nc3COCc3ccccc3)cc2)cc1` are 7.7 nM and 90 nM.
In the same order, the values of `CCc1nc(N)nc(N)c1-c1ccc(NCc2ccc(S(C)(=O)=O)cc2)c(Br)c1` are 5.7 nM and 42 nM.
In the case of `CCc1nc(N)nc(N)c1-c1ccc(N(C)Cc2ccc(S(C)(=O)=O)cc2)cc1`, the concentration at 1 h is 40 ng/g in data set [3] and 1280 ng/mL in [6]. The clearance in [4] is 16.5 mL/min/kg. In addition, the concentration for half-maximal inhibition (IC50) in [1] came to 3.7 nM; in [2] it was 32 nM. The Cmax in data set [5] stood at 430 ng/mL. This compound had a half-life in data set [7] of 3.8 h. The compound further returned a bioavailability in data set [8] of 53%. In addition, the AUC in [9] was 2700 ng·h/mL.
As to `Nc1nc(N)c(-c2ccc(NCc3cc(F)c(S(=O)(=O)C(F)(F)F)c(F)c3)cc2)c(COCc2ccccc2)n1`, the half-inhibitory concentration (IC50) was 1 nM in [1] and 85 nM in data set [2].
In the same order, the values of `CCc1nc(N)nc(N)c1-c1ccc(NCc2ccc(C(C)O)cc2)cc1` (stereo not given) are 13 nM and 110 nM.
The matching figures for `CCc1nc(N)nc(N)c1-c1ccc(NCc2cc(F)c(S(C)(=O)=O)c(F)c2)cc1`: 2.4 nM and 45 nM.
